# TCR-CD3 inh: blocks the human TCR-CD3 interaction | TAMRA-labeled TCR probe fluorescence, biochemical | inhibition, % at 9.4 µM | actives 0.37% (n = 360,000); in the data active = inhibition above about 19%;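 note: recombinant mutant TCR 2C K166C tagged with TAMRA read by polarization; 0% = receptor in buffer alone and 100% = receptor with positive control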
# PRMT1 inh: inhibitors of human PRMT1; AID 652257; actives 1.3% (n = 370,000); recombinant PRMT1, activity-based probe fluorescence polarization; Q99873; inhibition, % at 2.79 µM;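 active = inhibition above about 21% made by adding two undisclosed values, limit read from the data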
# SIAE primary: blocks human sialic acid acetylesterase; actives 0.69% (n = 370,000); inhibition, % at 9.66 µM; Q9HAT2; SIAE FP-Rh probe binding, fluorescence polarization;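 active = inhibition above a cutoff: mean of compounds within the control limits plus 3 SD of those, cut at about 17% in these data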;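 note: 0% = plate median of compound wells and 100% = probe without SIAE protein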
# mABHD4 FP: inhibits mouse alpha/beta hydrolase domain 4 | purified mABHD4, FP-Rh probe fluorescence polarization | inhibition, % at 8.92 µM | actives 0.54% (n = 370,000) | AID 720543;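 active = inhibition exceeding the mean over every tested compound plus 3 SD, cut at about 30% in these data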;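 note: 0% = plate median of compound wells and 100% = S159A mutant with DMSO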
#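 Doses – 8.92 µM, single dose · Material – wild-type mouse ABHD4 protein · Replication – single well per compound (singlicate) · Measure – percent inhibition of probe binding, normalized to plate controls · Schedule – 45 min compound pre-incubation plus 60 min probe step, 25 °C · Detection – fluorescence polarization with parallel and perpendicular emission, 525/598 nm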
# HTRA1 inhibitor: blocks human HTRA1 serine peptidase. Q92743. recombinant HTRA1, FP-rhodamine activity-based probe, fluorescence polarization. inhibition, % at 5.96 µM. actives 0.5% (n = 340,000). AID 504803; in the data active = inhibition above about 36%;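 note: 0% = enzyme with DMSO and 100% = wells lacking enzyme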
# Target sequence (Q92743 whole entry, looked up): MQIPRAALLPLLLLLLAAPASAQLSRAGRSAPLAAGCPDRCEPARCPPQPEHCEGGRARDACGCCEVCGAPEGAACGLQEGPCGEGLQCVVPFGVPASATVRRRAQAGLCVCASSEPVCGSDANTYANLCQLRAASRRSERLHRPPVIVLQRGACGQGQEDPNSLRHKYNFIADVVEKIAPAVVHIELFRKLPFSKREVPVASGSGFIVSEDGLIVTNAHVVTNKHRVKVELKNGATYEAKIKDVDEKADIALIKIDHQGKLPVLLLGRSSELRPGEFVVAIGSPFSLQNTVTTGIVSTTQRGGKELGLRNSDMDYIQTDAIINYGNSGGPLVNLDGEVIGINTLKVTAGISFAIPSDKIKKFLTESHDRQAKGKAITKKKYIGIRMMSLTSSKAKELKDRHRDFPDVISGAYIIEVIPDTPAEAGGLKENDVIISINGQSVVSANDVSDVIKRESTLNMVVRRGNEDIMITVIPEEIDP
# SIAE inh conf: confirmation of human SIAE inhibitors; shares compounds with SIAE primary; actives 13% (n = 2,300); inhibition, % at 9.66 µM; AID 1117263; SIAE FP-Rh activity-based probe, fluorescence polarization;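 active = mean inhibition of the replicates above the hit cutoff set in the primary screen, cut at about 17% in these data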;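 note: 0% = SIAE with DMSO and probe and 100% = probe without SIAE; inhibitors lower polarization as more probe stays unbound to SIAE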
# * hit, by the source's call; x = not tested or not shown. Hits are enriched below; roughly 2.7% of the tested compounds scored in any of these assays.
SMILES,TCR-CD3 inh,PRMT1 inh,SIAE primary,mABHD4 FP,HTRA1 inhibitor,SIAE inh conf
Fc1ccc2nc(Nc3nc4cc5c(cc4s3)OCO5)sc2c1,-3.0,-0.8,24.6*,7.3,0.0,8.5
O=c1[nH]c2cc3c(cc2cc1CN(Cc1ccc2c(c1)OCO2)Cc1nnnn1CC1CCCO1)OCO3 (stereo not given),-0.3,-0.7,59.3*,-1.4,-1.1,-5.8
O=C(C1CCCN(C2CC(=O)N(c3ccc(F)cc3)C2=O)C1)N1CCCC1 (stereo not given),12.2,15.5,-3.1,1.6,1.5,x
O=C(NC1CC(=O)N(c2ccc3c(c2)OCCO3)C1)N1CCCCC1 (stereo not given),4.8,-2.5,-4.1,-2.4,11.3,x
C[C@H](CO)N1C[C@H](C)[C@@H](CN(C)Cc2ccc(C(=O)O)cc2)Oc2c(NS(=O)(=O)c3cn(C)cn3)cccc2C1=O,0.3,-0.5,-1.2,-1.6,0.7,x
COc1ccc(CCNc2ncnc3c2[nH]c2cc(OC)c(OC)cc23)cc1OC,-8.7,1.0,19.3*,13.0,8.7,25.6*
CCC1(c2ccccc2)NC(=S)N(c2cccc(C)c2C)N1 (stereo not given),-1.9,2.0,17.4*,3.2,-3.9,-4.8
CCCOc1ccc(N2C(=O)CC(N(O)c3ccccc3)C2=O)cc1 (stereo not given),1.4,1.2,7.8,10.7,10.5,x
Cc1cccc(NC(=O)CSCc2nc3c(nnn3Cc3ccc(F)cc3)c(=O)[nH]2)c1C,-8.3,3.9,5.8,-2.8,0.2,x
Nc1cccc2c3c(oc12)CCCC3,5.5,-0.3,18.2*,5.9,23.4,3.9
CCOc1ccc(-n2cc(C(=O)NCCOC)c3cc(OC)c(OC)cc3c2=O)cc1,1.9,-0.3,21.7*,2.9,4.5,-5.4
c1coc(C2=Nc3cccc4cccc(c34)N2)c1,8.1,4.8,23.4*,5.9,4.8,8.1
COc1ccc(Oc2c(OC)cc(NCc3ccc(CN)cc3)c3ncccc23)cc1,18.3,7.0,5.4,21.2,20.0,x
Cc1c(N=Cc2cccnc2)c(=O)n(-c2ccccc2)n1C,-0.7,-0.9,21.1*,5.2,1.7,2.9
Cc1cccc(Cc2ncc(C(F)(F)F)cc2Cl)c1,4.2,-2.9,19.3*,-0.8,-1.5,6.5
O=C(c1ccc2c3n(nc2c1)-c1ccccc1CO3)N1CCCCC1,1.3,-1.6,17.4*,11.6,-7.7,-1.6
COc1ccc(Nc2nc(C)nc3c2nnn3Cc2ccccc2)cc1OC,-5.4,-2.9,17.4*,-3.8,-5.5,-3.8
O=C(O)CNc1ccccc1C(=O)O,-3.2,2.4,37.6*,8.8,-1.2,0.9
CCCC#CCN1CCN(C23CC4CC(CC(C4)C2)C3)CC1,2.3,-1.7,2.1,-0.7,5.4,x
COc1ccccc1NC(=S)N/N=C1\CC(C)(C)Oc2ccc(O)cc21,-6.2,0.5,33.8*,15.0,-0.3,12.4
O=C(O)c1cc(C(=O)O)cc(N2C(=O)c3ccccc3C2=O)c1,-4.8,-1.4,-6.4,4.3,x,x
CCN(CC(=O)Nc1c(C(=O)OC)[nH]c2ccc(Cl)cc12)c1ccc2c(c1)OCO2,-2.2,7.8,21.2*,22.4,13.3,12.9
O=C(N[C@H](Cc1ccccc1)C(=O)N1CCN(CC(=O)N2CCCC2)CC1)[C@H]1O[C@@H](n2ccc(=O)[nH]c2=O)[C@H](O)[C@@H]1O,3.0,1.3,47.2*,-1.0,x,42.9*
COc1ccc(-c2cc(-c3nnc(SCC(=O)Nc4ccc(OCc5ccccc5)cc4)n3N)[nH]n2)cc1,x,-4.7,2.2,-2.2,x,x
CC(C)(C)CCN1CCC(CN2CCNC2=S)CC1,-7.4,3.2,17.7*,6.4,3.6,4.9
SMILES,TCR-CD3 inh,PRMT1 inh,SIAE primary,mABHD4 FP,HTRA1 inhibitor,SIAE inh conf
CCN(CC)C(=O)O[C@H]1CC[C@@]23CCCN2C(=O)CCC[C@H]3[C@H]1C,x,-3.4,5.5,-1.8,x,x
O=C(COC(=O)c1ccc(CSc2ccc(Cl)cc2)cc1)Nc1ccccc1,1.0,-1.7,20.4*,0.9,-2.7,-3.6
Cc1ccc(C(=O)N/C(=C/c2ccco2)C(=O)NCc2ccco2)cc1,-6.8,10.7,-1.5,7.6,-1.0,x
Cc1cc2oc3ccc(NCCCN4CCOCC4)cc3c(=O)c2cc1C,2.4,-1.7,4.4,8.6,10.5,x
Cc1ccc(S(=O)(=O)NC(=O)C2(C)CCN2C(=O)COc2ccc(Cl)cc2)nc1 (stereo not given),4.3,7.0,2.1,-4.6,x,x
O=C(N/N=C/c1cc2c(cc1[N+](=O)[O-])OCO2)c1ccc2c(c1)OCO2,-8.9,15.8,-3.9,10.1,0.4,x
